The target in test [1] is T1, Peroxisome proliferator-activated receptor gamma (Homo sapiens, UniProt P37231).
T1 sequence (P37231 whole entry): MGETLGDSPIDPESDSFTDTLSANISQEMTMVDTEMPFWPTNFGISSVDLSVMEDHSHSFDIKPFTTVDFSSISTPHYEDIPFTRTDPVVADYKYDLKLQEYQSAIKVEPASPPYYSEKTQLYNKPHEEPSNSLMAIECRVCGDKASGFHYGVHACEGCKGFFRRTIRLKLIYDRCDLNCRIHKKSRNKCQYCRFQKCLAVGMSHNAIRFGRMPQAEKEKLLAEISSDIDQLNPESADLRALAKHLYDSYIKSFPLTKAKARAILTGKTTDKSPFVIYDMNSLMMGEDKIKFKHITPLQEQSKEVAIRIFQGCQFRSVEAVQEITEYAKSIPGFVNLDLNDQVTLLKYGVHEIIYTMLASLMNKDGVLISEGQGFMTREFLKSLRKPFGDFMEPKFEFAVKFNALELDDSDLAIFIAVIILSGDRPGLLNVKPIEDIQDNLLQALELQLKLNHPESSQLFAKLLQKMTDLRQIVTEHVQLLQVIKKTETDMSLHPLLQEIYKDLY
Nature of the test: Partial agonist activity at human PPARgamma-LBD/Gal4 DNA binding domain by transactivation assay.

The target of test [2] is T2, Type-1 angiotensin II receptor (Homo sapiens, UniProt P30556).
T2 sequence (P30556 whole entry): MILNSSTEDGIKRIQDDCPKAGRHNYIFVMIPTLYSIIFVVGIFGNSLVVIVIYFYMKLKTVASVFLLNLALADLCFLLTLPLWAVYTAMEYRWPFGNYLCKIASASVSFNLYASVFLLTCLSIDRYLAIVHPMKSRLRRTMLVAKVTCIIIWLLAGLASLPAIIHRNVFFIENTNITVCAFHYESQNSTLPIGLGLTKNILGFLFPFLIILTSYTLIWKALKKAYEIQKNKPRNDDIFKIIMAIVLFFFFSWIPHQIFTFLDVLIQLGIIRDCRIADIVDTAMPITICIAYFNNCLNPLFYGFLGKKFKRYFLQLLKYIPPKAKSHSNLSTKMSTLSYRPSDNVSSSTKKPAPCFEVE
Briefly: Displacement of [125I]Tyr4-Sar1,Ile8-Angiotensin II from human Angiotensin 1 receptor after 60 mins by scintillation counting. (In general: In a radioligand displacement assay an active substance lowers the binding of a labelled ligand.)

For test [3], the system named is Rattus norvegicus. Nature of the test: Antidiabetic activity in ZDF rat assessed as triglyceride level at 3 mg/kg, po QD for 40 days (reference value: 618+/-52 mg/dL). It is filed as functional.
The subject of test [4] is Rattus norvegicus. Briefly: Antidiabetic activity in ZDF rat assessed as blood glucose level at 3 mg/kg, po QD for 40 days (reference value: 771+/-60 mg/dL). It counts as functional.
The test system of test [5] is Rattus norvegicus. Briefly: Antidiabetic activity in ZDF rat assessed as body weight gain at 3 mg/kg, po QD for 40 days measured on day 6 (reference value: 133+/-9 g). It counts as functional, organism-based. The arrangement: dose 3 mg/kg.
Test [6] concerns Rattus norvegicus. Briefly: Antidiabetic activity in ZDF rat assessed as body weight gain at 3 mg/kg, po QD for 40 days (reference value: 133+/-9 g). It counts as functional. In outline:
(§1)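 Male ZDF rats, starting at about 6 weeks old, were dosed orally once daily for 40 days in 1.5% CMC/0.2% Tween 20 suspension, n = 8/group. Body weight was followed over the study. Gain was calculated per animal from day 0 to day 40 and compared with vehicle and pioglitazone (3 mg/kg) groups. Data are mean ± SEM.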

The subject of test [7] is Rattus norvegicus. Briefly: Antidiabetic activity in ZDF rat assessed as adiponectin level at 3 mg/kg, po QD for 40 days (reference value: 11.9+/-1.5 ug/ml). It is filed as functional.
Test [8] has as its system Rattus norvegicus. Nature of the test: Antidiabetic activity in ZDF rat assessed as triglyceride level at 100 mg/kg, po QD for 40 days (reference value: 618+/-52 mg/dL). It counts as functional.
For test [9], the system named is Rattus norvegicus. Nature of the test: Antidiabetic activity in ZDF rat assessed as body weight gain at 100 mg/kg, po QD for 40 days measured on day 32 (reference value: 133+/-9 g). It is filed as functional, organism-based. The arrangement: dose 100 mg/kg.
The subject of test [10] is Rattus norvegicus. Nature of the test: Antidiabetic activity in ZDF rat assessed as body weight gain at 100 mg/kg, po QD for 40 days (reference value: 133+/-9 g). It counts as functional. The method in brief:
as §1

The test system of test [11] is Rattus norvegicus. Nature of the test: Antidiabetic activity in ZDF rat assessed as blood glucose level at 100 mg/kg, po QD for 40 days (reference value: 771+/-60 mg/dL). It counts as functional.
Test [12] concerns Rattus norvegicus. Nature of the test: Antidiabetic activity in ZDF rat assessed as adiponectin level at 100 mg/kg, po QD for 40 days (reference value: 11.9+/-1.5 ug/ml). It is filed as functional.

Calls of active or inactive are those of the source. The rule behind the calls is not given here.

By EC50 is commonly meant the concentration giving half of the maximal effect. Higher therefore signals lower potency in that assay. In general, IC50 refers to the point on the concentration scale where inhibition reaches its midpoint. Low values mean greater potency, high ones weaker potency. Turning to `CCc1nc2c(C)c(C)c(C)nc2n1[C@H]1CCc2cc(-c3ccccc3-c3nnn[nH]3)ccc21`, in [1], the response was half-maximal at 1820 nM (EC50). For the same molecule, the IC50 in test [2] was determined as 202 nM.
Molecule `CCc1nc2c(C)cc(C)nc2n1Cc1ccc(-c2ccccc2-c2nnn[nH]2)cc1` [L-158809] registered an EC50 in test [1] of more than 20000 nM.
Consider `Cc1cc(C)c2nc(C(C)C)n([C@H]3CCc4cc(-c5ccccc5-c5nnn[nH]5)ccc43)c2n1`, for which the EC50 in test [1] is 295 nM. This molecule registered a half-maximal inhibitory concentration (IC50) in test [2] of 10.2 nM.
As to `CCc1ccc(CCOc2ccc(CC3SC(=O)NC3=O)cc2)nc1` (stereo unspecified) [PIOGLITAZONE], the Activity is 316 mg/dL in [3], 118 mg/dL in test [4], 269 g in [6] and 30.5 µg/mL in test [7]. Also, the result in [5] was Active.
Take `CCc1nc2c(C)cc(CC(C)C)nc2n1[C@H]1CCc2cc(-c3ccccc3C(=O)O)ccc21`: in test [1], it took 175 nM to reach a half-maximal effect (EC50). The molecule further displayed an IC50 in test [2] of 10.5 nM.
The matching figures for `CCc1nc2c(C)cc(C)nc2n1C1CCc2cc(-c3ccccc3-c3nn[nH]n3)ccc21` (racemic): 574 nM and 96 nM.
Take `CCc1nc2c(CC(C)C)cc(C)nc2n1[C@H]1CCc2cc(-c3ccccc3-c3nnn[nH]3)ccc21`: in test [1], the EC50 was found to be 165 nM. This molecule came in with an IC50 in [2] of 748 nM.
The matching figures for `CCCCc1nc2c(C)cc(C)nc2n1C1CCc2cc(-c3ccccc3-c3nn[nH]n3)ccc21` (racemic): 2200 nM and 238 nM.
For `CCCc1nc2c(C)cc(C)nc2n1[C@H]1CCc2cc(-c3ccccc3-c3nnn[nH]3)ccc21` the same measures were 1320 nM and 13.3 nM.
In test [2], `CCc1nc2c(C)cc(Cc3ccccc3)nc2n1[C@H]1CCc2cc(-c3ccccc3-c3nnn[nH]3)ccc21` showed an IC50 of 5.2 nM.
`CCc1nc2c(C)cc(C)nc2n1[C@H]1CCc2cc(-c3ccccc3-c3nnn[nH]3)ccc21`: the EC50 in test [1] was found to be 591 nM. In addition, the IC50 in test [2] was found to be 7.6 nM.
As for `CCc1nc2c(C)cc(C)nc2n1[C@@H]1CCc2cc(-c3ccccc3-c3nnn[nH]3)ccc21`, the EC50 in [1] amounted to 2620 nM. For the same molecule, in test [2], the IC50 was 661 nM.
For `CCc1c(C)nc2c(nc(CC)n2[C@H]2CCc3cc(-c4ccccc4-c4nnn[nH]4)ccc32)c1C` the same measures were 1340 nM and 15.7 nM.
The molecule `Cc1cc(CC(C)C)nc2c1nc(C(C)C)n2[C@H]1CCc2cc(-c3ccccc3-c3nnn[nH]3)ccc21` returned an EC50 in [1] of 89 nM. The same molecule displayed an IC50 in test [2] of 3.5 nM.
The matching figures for `CCc1cc(C)c2nc(C(C)C)n([C@H]3CCc4cc(-c5ccccc5-c5nnn[nH]5)ccc43)c2n1`: 264 nM and 16.9 nM.
For `CCc1cc(C)c2nc(CC)n([C@H]3CCc4cc(-c5ccccc5-c5nnn[nH]5)ccc43)c2n1` the same measures were 494 nM and 6.8 nM.
In [1], `Cc1cc(C)c2nc(C3CC3)n([C@H]3CCc4cc(-c5ccccc5-c5nnn[nH]5)ccc43)c2n1` showed an EC50 of 762 nM. Moreover, in test [2], the concentration for half-maximal inhibition (IC50) worked out at 8.2 nM.
On to `CCCc1nc2c(C)cc(-c3nc4ccccc4n3C)cc2n1Cc1ccc(-c2ccccc2C(=O)O)cc1`, for which the Activity is 935 mg/dL in [8], 157 g in test [10], 510 mg/dL in [11] and 13.2 µg/mL in test [12]. Moreover, the outcome in test [9] was Active. A half-maximal response in test [1] (EC50) required 1520 nM.
